Results published in ChEMBL document CHEMBL3396952, “Structural and biological evaluation of a novel series of benzimidazole inhibitors of Francisella tularensis enoyl-ACP reductase (FabI)” (Bioorg Med Chem Lett, 2015).
Converted amounts (≈) assume the structure as drawn.

Legend:
Escherichia coli [1] = test: Antimicrobial activity against TolC-deficient Escherichia coli measured after overnight incubation by microdilution method; assay type: functional
Escherichia coli [2] = test: Antimicrobial activity against wild-type Escherichia coli BW25113 measured after overnight incubation by microdilution method; assay type: functional
Staphylococcus aureus [3] = test: Antimicrobial activity against methicillin-resistant Staphylococcus aureus ATCC 43300 measured after overnight incubation by microdilution method; assay type: functional
Francisella tularensis = test: Antimicrobial activity against Francisella tularensis Utah 112 measured after overnight incubation by microdilution method; assay type: functional
[4] = Inhibition of N-terminus His-tagged Francisella tularensis subsp. Tularensis Schu4 Fab1 expressed in Escherichia coli […] (DE3) cells assessed as conversion of crotonyl-CoA and NADH to butyryl-CoA and NAD+ preincubated for 30 mins by fluorescence analysis; design: species or system Francisella tularensis subsp. tularensis SCHU S4
How it was run: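 Experimental Ki came from varying crotonyl-CoA against inhibitor concentration at saturating NADH (200 µM). Calculated Ki used Cheng-Prusoff, IC50 = Ki(1+[S]/Km), with [S]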

Staphylococcus aureus [5] = test: Antimicrobial activity against Staphylococcus aureus ATCC 29213 measured after overnight incubation by microdilution method; assay type: functional

| SMILES | MIC (Escherichia coli [1]) [µg/mL] | MIC (Escherichia coli [2]) [µg/mL] | MIC (Staphylococcus aureus [3]) [µg/mL] | MIC (Francisella tularensis) [µg/mL] | IC50 [4] [nM] | MIC (Staphylococcus aureus [5]) [µg/mL] | MBC (Escherichia coli [1]) [µg/mL] | MBC (Staphylococcus aureus [5]) [µg/mL] | MBC (Staphylococcus aureus [3]) [µg/mL] | MBC (Francisella tularensis) [µg/mL] | Ki [4] [nM] |
| --- | --- | --- | --- | --- | --- | --- | --- | --- | --- | --- | --- |
| Cc1cc2ncn(Cc3ccc(Cl)c(Cl)c3)c2cc1C | 6.25 (≈ 20.5 µM) | > 200 | 50 (≈ 164 µM) | 7.8 (≈ 25.6 µM) | 300 |  |  |  |  |  |  |
| Cc1cc2ncn(C(C)c3ccc(Cl)c(Cl)c3)c2cc1C (stereo not given) | 6.3 (≈ 19.7 µM) | > 12.5 | 12.5 (≈ 39.2 µM) | > 12.5 | 370 | 12.5 (≈ 39.2 µM) |  |  |  |  |  |
| CC(c1ccc(Cl)c(Cl)c1)n1cnc2cc3c(cc21)CCC3 (stereo not given) | 3.1 (≈ 9.36 µM) | > 12.5 | 6.3 (≈ 19 µM) | 3.9 (≈ 11.8 µM) | 18 | 5.5 (≈ 16.6 µM) | 12.5 (≈ 37.7 µM) | > 25 | 12.5 (≈ 37.7 µM) | 9.4 (≈ 28.4 µM) |  |
| CC(c1ccc(Cl)c(Cl)c1)n1cnc2cc3c(cc21)CCCC3 (stereo not given) |  | > 12.5 | 3.1 (≈ 8.98 µM) | 3.1 (≈ 8.98 µM) | 14 | 3.1 (≈ 8.98 µM) | 12.5 (≈ 36.2 µM) | 25 (≈ 72.4 µM) | 25 (≈ 72.4 µM) | 25 (≈ 72.4 µM) |  |
| CC(c1ccc(Cl)c(Cl)c1)n1cnc2cc3c(cc21)CC(C)(C)C3 (stereo not given) | > 12.5 | > 12.5 | 4.7 (≈ 13.1 µM) | > 12.5 | 240 | 4.7 (≈ 13.1 µM) | > 25 | > 12.5 | > 12.5 |  |  |
| CC(c1ccc(Cl)c(Cl)c1)n1cnc2cc3c(cc21)COC3 (stereo not given) | > 12.5 | > 12.5 | > 12.5 | > 12.5 | 890 | > 12.5 |  |  |  |  |  |
| COc1ccc(Cn2cnc3cc4c(cc32)CCC4)cc1C | 12.5 (≈ 42.8 µM) | > 12.5 | > 12.5 | 5.5 (≈ 18.8 µM) | 5 | > 12.5 |  |  |  | 12.5 (≈ 42.8 µM) |  |
| COc1ccc(Cn2cnc3cc4c(cc32)CCCC4)cc1C | 4.7 (≈ 15.3 µM) | > 12.5 | 12.5 (≈ 40.8 µM) | 3.1 (≈ 10.1 µM) | 140 | 6.3 (≈ 20.6 µM) | 9.4 (≈ 30.7 µM) | 25 (≈ 81.6 µM) |  | 6.3 (≈ 20.6 µM) | 130 |
| COc1ccc(Cn2cnc3cc4c(cc32)CCCC4)cc1OC | > 12.5 | > 12.5 | > 12.5 | > 12.5 | 1360 | > 12.5 |  |  |  |  | 1430 |
| c1cc2c(cc1Cn1cnc3cc4c(cc31)CCCC4)OCO2 | 9.4 (≈ 30.7 µM) | > 12.5 | 6.3 (≈ 20.6 µM) | 4.7 (≈ 15.3 µM) | 320 | 4.7 (≈ 15.3 µM) | 25 (≈ 81.6 µM) | > 25 | > 25 | 18.8 (≈ 61.4 µM) | 330 |
